Consider seven molecules from ChEMBL document CHEMBL3784921, “Mimicking of Arginine by Functionalized N(ω)-Carbamoylated Arginine As a New Broadly Applicable Approach to Labeled Bioactive Peptides: High Affinity Angiotensin, Neuropeptide Y, Neuropeptide FF, and Neurotensin Receptor Ligands As Examples” (J Med Chem, 2016).

The target in data set [1] is T1, Type-1 angiotensin II receptor (Homo sapiens, UniProt P30556).
T1 sequence (P30556 whole entry): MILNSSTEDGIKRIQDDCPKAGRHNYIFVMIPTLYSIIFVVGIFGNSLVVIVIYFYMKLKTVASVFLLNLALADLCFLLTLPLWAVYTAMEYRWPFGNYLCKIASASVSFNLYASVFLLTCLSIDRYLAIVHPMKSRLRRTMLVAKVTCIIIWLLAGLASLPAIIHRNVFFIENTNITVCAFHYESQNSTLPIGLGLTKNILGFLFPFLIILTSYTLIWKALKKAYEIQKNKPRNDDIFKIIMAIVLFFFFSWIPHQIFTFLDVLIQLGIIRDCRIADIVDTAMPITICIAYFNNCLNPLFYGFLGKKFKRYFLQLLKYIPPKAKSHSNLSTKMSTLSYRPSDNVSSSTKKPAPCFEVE
Briefly: Displacement of [3H]-Angiotensin 2 from human AT1 receptor transfected in CHOK1 cells preincubated for 30 mins with bovine serum albumin followed by radioligand addition by liquid scintillation counting. Type of data set: cell-based, CHO-K1.

Data set [2] deals with T1, Type-1 angiotensin II receptor. In words: Displacement of [3H]-Asp-{Nomega-[N-(4-propanoylaminobutyl)aminocarbonyl]}Arg-ValTyr-Ile-His-Pro-Phe-OH Tris(hydrotrifluoroacetate) from human AT1 receptor transfected in CHO cells co-expressing Galpha16-mtAEQ after 2 hrs by liquid scintillation counting. In kind it is cell-based.
Data set [3] deals with T2, Neurotensin receptor type 1 (Homo sapiens, UniProt P30989). Briefly: biochemical.
T2 sequence (P30989 whole entry): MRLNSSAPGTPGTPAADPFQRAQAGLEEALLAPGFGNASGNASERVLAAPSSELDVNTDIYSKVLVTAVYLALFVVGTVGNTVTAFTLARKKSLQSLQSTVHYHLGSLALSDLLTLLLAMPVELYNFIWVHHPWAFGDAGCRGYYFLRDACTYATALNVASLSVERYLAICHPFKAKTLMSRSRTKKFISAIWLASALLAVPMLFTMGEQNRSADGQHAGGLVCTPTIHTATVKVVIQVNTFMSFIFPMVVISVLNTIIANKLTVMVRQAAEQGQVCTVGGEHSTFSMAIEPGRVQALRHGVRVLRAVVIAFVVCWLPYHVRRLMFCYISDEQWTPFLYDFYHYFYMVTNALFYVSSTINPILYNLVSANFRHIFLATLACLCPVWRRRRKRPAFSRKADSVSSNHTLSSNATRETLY
For data set [4], the target named is T2, Neurotensin receptor type 1. Briefly: biochemical. This is another data set of the same source.
Data set [5] shares this target. In words: Binding affinity to human NTSR1 receptor transfected in CHO cells co-expressing Galpha16-mtAEQ after 2 hrs by liquid scintillation counting. Type of data set: cell-based.
In data set [6] the target is T1, Type-1 angiotensin II receptor. In words: biochemical.
Data set [7] can be described thus: Binding affinity to AT1 receptor natively expressed in rat mesangial cells. In kind it is cell-based.
Data set [8] in a line: Chemical stability of compound at 150 uM at pH 7 at 21 degC after 24 to 48 hrs by reversed-phase HPLC analysis. In kind it is physicochemical. Conditions: buffer, pH 7, 150 µM. The procedure, abridged:
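Peptide incubated in phosphate buffer (PBS), pH 7.0, 21 °C, for 24 or 48 h. Remaining intact peptide assessed from reversed-phase HPLC chromatograms.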

Data set [9] in a line: Drug degradation in CHO cells expressing human AT1 receptor at 50 uM after 2 hrs by reversed-phase HPLC analysis. In kind it is ADME, cell-based, Cricetulus griseus. The conditions noted are these: chinese hamster, read-out: Drug degradation. A digest of the protocol:
(§1)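 Stability tested under binding-assay conditions for up to 6 h: AT1 ligands with CHO-hAT1 cells and NTSR1 ligands with HT-29 cells. Samples analysed by reversed-phase HPLC chromatography.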

Data set [10] has as its target T1, Type-1 angiotensin II receptor. In words: Agonist activity at human AT1 receptor transfected in CHO cells co-expressing Galpha16-mtAEQ assessed as induction of intracellular Ca2+ mobilization by bioluminescence assay. Type of data set: functional, cell-based.
The nature of data set [11]: Chemical stability of compound at 200 uM at pH 7 at 21 degC after 24 to 48 hrs by reversed-phase HPLC analysis. Type of data set: physicochemical. Conditions: buffer, pH 7, 200 µM. The procedure, abridged: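 Peptide incubated in phosphate buffer (PBS), pH 7.0, 21 °C, for 24 or 48 h. Remaining intact peptide assessed by reversed-phase HPLC chromatograms.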
Data set [12] in a line: Drug degradation in CHO cells expressing human AT1 receptor at 50 uM after 6 hrs by reversed-phase HPLC analysis. Type of data set: ADME, cell-based, Cricetulus griseus. Conditions: chinese hamster, read-out: Drug degradation. A digest of the protocol: as §1
Data set [13] can be described thus: Drug degradation in human HT-29 cells at 50 uM after 2 hrs by reversed-phase HPLC analysis. In kind it is ADME, cell-based. Conditions: read-out: Drug degradation. The procedure, abridged:
as §1

Data set [14] is described as follows: Drug degradation in human HT-29 cells at 50 uM after 6 hrs by reversed-phase HPLC analysis. In kind it is ADME, cell-based. The conditions noted are these: read-out: Drug degradation. The procedure, abridged:
as §1

Data set [15] deals with T2, Neurotensin receptor type 1. In words: Displacement of [3H]-{Nomega-[N-(4-propanoylaminobutyl)aminocarbonyl]}Arg-Arg-ProTyr-Ile-Leu-OH Tris(hydrotrifluoroacetate) from human NTSR1 transfected in CHO cells co-expressing Galpha16-mtAEQ after 2 hrs by liquid scintillation counting. In kind it is cell-based.
The target is the same in data set [16]. In words: Agonist activity at NTSR1 in human HT-29 cells assessed as induction of intracellular Ca2+ mobilization by fura-2 dye-based spectrofluorimetric analysis. In kind it is functional, cell-based. The conditions noted are these: read-out: EC50.
In data set [17] the target is Neurotensin receptor type 2 (Homo sapiens, UniProt O95665). Briefly: Displacement of [3H]NT(8 to 13 residues) from human NTSR2 expressed in HEK293 cell membranes.
Neurotensin receptor type 2, sequence (O95665 whole entry, the tested form may be a part): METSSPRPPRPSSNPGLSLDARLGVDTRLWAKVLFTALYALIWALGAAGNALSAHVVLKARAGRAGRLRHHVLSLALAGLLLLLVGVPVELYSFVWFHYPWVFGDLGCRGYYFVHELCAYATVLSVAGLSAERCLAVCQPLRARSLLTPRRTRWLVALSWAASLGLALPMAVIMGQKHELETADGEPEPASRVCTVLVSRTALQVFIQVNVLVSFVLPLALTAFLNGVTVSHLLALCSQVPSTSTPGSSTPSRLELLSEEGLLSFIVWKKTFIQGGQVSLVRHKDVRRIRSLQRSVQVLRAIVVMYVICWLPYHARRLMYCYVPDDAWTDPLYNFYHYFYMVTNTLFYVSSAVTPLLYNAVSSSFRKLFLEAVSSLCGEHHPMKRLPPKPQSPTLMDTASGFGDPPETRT
For data set [18], the target named is T2, Neurotensin receptor type 1. In words: Displacement of [3H]-{Nomega-[N-(4-propanoylaminobutyl)aminocarbonyl]}Arg-Arg-ProTyr-Ile-Leu-OH Tris(hydrotrifluoroacetate) from NTSR1 in human HT-29 cells after 2 hrs by liquid scintillation counting. Type of data set: cell-based.
Data set [19] concerns the target T3, Neuropeptide FF receptor 2 (Homo sapiens, UniProt Q9Y5X5). In words: Displacement of [3H]EYE from human NPFF2 receptor expressed in CHO cell membranes after 1 hr by liquid scintillation spectrophotometric counting.
The target in data set [20] is T3, Neuropeptide FF receptor 2. Briefly: Binding affinity to human NPFF2 receptor expressed in CHO cell membranes after 1 hr by liquid scintillation spectrophotometric counting.

*1 amine or outer side, *2 acyl side, *3 side chain or, on linkers, in order; H or OH if unused. Where a SMILES comes first, the peptide text is derived from it. [ ]: non-standard residue; d: D form. X1 = CCC(=O)NCCCCNC(=O)/N=C(\N)NCCC[C@H](N[*:1])C(=O)[*:2] Some results are limits rather than exact numbers.

T3 sequence (Q9Y5X5 whole entry): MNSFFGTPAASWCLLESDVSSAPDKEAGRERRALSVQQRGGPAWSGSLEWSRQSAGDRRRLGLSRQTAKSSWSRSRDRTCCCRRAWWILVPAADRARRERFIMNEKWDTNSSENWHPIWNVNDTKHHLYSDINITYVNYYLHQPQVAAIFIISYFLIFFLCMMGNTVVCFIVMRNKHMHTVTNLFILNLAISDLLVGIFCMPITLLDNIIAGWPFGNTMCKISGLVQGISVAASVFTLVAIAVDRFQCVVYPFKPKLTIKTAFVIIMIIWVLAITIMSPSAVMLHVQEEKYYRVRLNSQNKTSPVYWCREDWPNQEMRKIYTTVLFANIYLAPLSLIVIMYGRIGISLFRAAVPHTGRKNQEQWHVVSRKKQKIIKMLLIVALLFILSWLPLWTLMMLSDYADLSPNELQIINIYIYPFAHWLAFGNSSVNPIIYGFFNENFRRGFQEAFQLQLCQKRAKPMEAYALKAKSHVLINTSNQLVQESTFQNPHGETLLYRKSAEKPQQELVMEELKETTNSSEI

On to `CCOc1nc2cccc(C(=O)O)c2n1Cc1ccc(-c2ccccc2-c2nnn[nH]2)cc1`, for which the half-maximal inhibitory concentration (IC50) is 0.69 nM in data set [1] and 10.7 nM in data set [2]. This molecule showed a Ki in [2] of 3.5 nM.
For `O=C(O)C(F)(F)F.O=C(O)C(F)(F)F.O=C(O)C(F)(F)F.[3H]CC([3H])C(=O)NCCCCNC(=O)/N=C(\N)NCCC[C@H](N)C(=O)N[C@@H](CCCNC(=N)N)C(=O)N1CCC[C@H]1C(=O)N[C@@H](Cc1ccc(O)cc1)C(=O)N[C@H](C(=O)N[C@@H](CC(C)C)C(=O)O)[C@@H](C)CC` (stereo not given in full), the dissociation constant Kd worked out at 0.51 nM in data set [3], 0.44 nM in data set [4] and 0.58 nM in data set [5].
As to `O=C(O)C(F)(F)F.O=C(O)C(F)(F)F.O=C(O)C(F)(F)F.[3H]CC([3H])C(=O)NCCCCNC(=O)/N=C(\N)NCCC[C@H](NC(=O)[C@@H](N)CC(=O)O)C(=O)N[C@H](C(=O)N[C@@H](Cc1ccc(O)cc1)C(=O)N[C@H](C(=O)N[C@@H](Cc1cnc[nH]1)C(=O)N1CCC[C@H]1C(=O)N[C@@H](Cc1ccccc1)C(=O)O)[C@@H](C)CC)C(C)C` (stereo not given in full), the Kd in data set [6] came out at 0.94 nM; in [7], 1.5 nM.
As for `CC[C@H](C)[C@H](NC(=O)[C@H](Cc1ccc(O)cc1)NC(=O)[C@@H]1CCCN1C(=O)[C@H](CCCNC(=N)N)NC(=O)[C@@H](N)CCCN/C(N)=N/C(=O)NCCCCNC(=O)CCCCCN1\C(=C/C=C/C=C/C2=[N+](C)c3ccccc3C2(C)C)C(C)(C)c2ccccc21)C(=O)N[C@@H](CC(C)C)C(=O)O.O=C(O)C(F)(F)F.O=C(O)C(F)(F)F.O=C(O)C(F)(F)F.O=C(O)C(F)(F)F.[Br-]`, the Stability entry in data set [8] is reported as “Stable”.
With `CCC(=O)NCCCCNC(=O)/N=C(\N)NCCC[C@H](NC(=O)[C@@H](N)CC(=O)O)C(=O)N[C@H](C(=O)N[C@@H](Cc1ccc(O)cc1)C(=O)N[C@H](C(=O)N[C@@H](Cc1cnc[nH]1)C(=O)N1CCC[C@H]1C(=O)N[C@@H](Cc1ccccc1)C(=O)O)[C@@H](C)CC)C(C)C.O=C(O)C(F)(F)F.O=C(O)C(F)(F)F.O=C(O)C(F)(F)F` (H-D[X1]VYIHPF-OH), in [9], the metabolised at 2 h, 50 µM was less than 5.5%. Further, in data set [10], the EC50 came out at 1.1 nM. Besides, in [2], the IC50 is 2.19 nM and affinity was put at a Ki of 0.71 nM. Further, the Stability result in data set [11] is given as “Stable”. Further, the metabolised at 6 h, 50 µM in data set [12] was less than 2%.
Consider `CCC(=O)NCCCCNC(=O)/N=C(\N)NCCC[C@H](N)C(=O)N[C@@H](CCCNC(=N)N)C(=O)N1CCC[C@H]1C(=O)N[C@@H](Cc1ccc(O)cc1)C(=O)N[C@H](C(=O)N[C@@H](CC(C)C)C(=O)O)[C@@H](C)CC.O=C(O)C(F)(F)F.O=C(O)C(F)(F)F.O=C(O)C(F)(F)F` (H-[X1]RPYIL-OH), for which the metabolised at 2 h, 50 µM in data set [13] was less than 4%. Also, in [14], the metabolised at 6 h, 50 µM is less than 4%. Also, the values for the inhibition constant (Ki) in data set [15], in data set [17] and in [18] were 0.63 nM, 2.5 nM and 0.47 nM, respectively. The EC50 in data set [16] came out at 2 nM. Further, the Stability entry in data set [11] was “Stable”. The molecule further gave a 50% inhibitory concentration (IC50) in data set [18] of 1.35 nM.
In data set [19], H-EYWSLAAPQRF-NH2 came in with an inhibitory constant (Ki) of 0.53 nM. The molecule also registered a dissociation constant Kd in data set [20] of 0.54 nM.
